What was measured:
Format in all cases: toxicity, cell-based
Fibroblast [1] = experiment: Multiplex assay against human fibroblast
Summary of the method: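 Four dyes were applied at seeding to live cells: Hoechst33342, BioTracker Green Microtubule Cytoskeleton Dye, MitoTracker Red and Annexin V Alexa Fluor 680. Imaging after compound addition used a CQ1 microscope at 37°C and 5% CO2. CellPathfinder machine-learning gating then sorted cells into Hoechst high-intensity objects or normal cells, normal cells into healthy, pyknosed or fragmented nuclei, and pyknosed cells into mitotic or apoptotic, with tubulin, mitochondrial-mass and membrane-permeability phenotypes given as per cents of healthy-nucleus cells.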

U2OS = experiment: Incucyte cell viability with U2OS; settings: human, 10 µM, compound concentration 10 uM; note: filed as whole numbers so only -1 and 0 and 1 occur
HEK-293T = experiment: Incucyte cell viability with HEK293T; settings: human, 10 µM, compound concentration 10 uM; note: filed as whole numbers so only -1 and 0 and 1 occur
Fibroblast [2] = experiment: Incucyte cell viability with human fibroblast; settings: 10 µM, compound concentration 10 uM; note: filed as whole numbers so only -1 and 0 and 1 occur
[3] = 12 h, 1 µM, compound concentration 1 uM, replicate 1
[4] = 12 h, 1 µM, compound concentration 1 uM, replicate 2
[5] = 12 h, 10 µM, compound concentration 10 uM, replicate 1
[6] = 12 h, 10 µM, compound concentration 10 uM, replicate 2
[7] = 24 h, 1 µM, compound concentration 1 uM, replicate 1
[8] = 24 h, 1 µM, compound concentration 1 uM, replicate 2
[9] = 24 h, 10 µM, compound concentration 10 uM, replicate 1
[10] = 24 h, 10 µM, compound concentration 10 uM, replicate 2
[11] = 6 h, replicate number 1, timepoint 6 hours
[12] = 12 h, replicate number 1, timepoint 12 hours
[13] = 18 h, replicate number 1, timepoint 18 hours
[14] = 24 h, replicate number 1, timepoint 24 hours
[15] = 0 h, replicate number 1, timepoint 0 hours

Cc1ccc(NC(=O)Nc2cc(C(F)(F)F)ccc2F)cc1Nc1ccc2c(c1)NC(=O)/C2=C\c1ccc[nH]1
Population Apoptotic (%) (Fibroblast [1]; [3]): 36% | Population Fragmented Nuclei (%) (Fibroblast [1]; [3]): 13% | Population Healthy Nuclei (%) (Fibroblast [1]; [3]): 59% | Population Hoechst High Intensity Objects (%) (Fibroblast [1]; [3]): 10% | Population Membrane Permeable-Phenotype (%) (Fibroblast [1]; [3]): 58% | Population Mitochondria Different-Phenotype (%) (Fibroblast [1]; [3]): 0% | Population Mitotic Cells (%) (Fibroblast [1]; [3]): 63% | Population Normal (%) (Fibroblast [1]; [3]): 89% | Population Pyknosed Nuclei (%) (Fibroblast [1]; [3]): 27% | Population Tubulin-Different-Phenotype (%) (Fibroblast [1]; [3]): 36% | Total Cell Count (Fibroblast [1]; [3]): 178 | Population Apoptotic (%) (Fibroblast [1]; [4]): 100% | Population Fragmented Nuclei (%) (Fibroblast [1]; [4]): 60% | Population Healthy Nuclei (%) (Fibroblast [1]; [4]): 36% | Population Hoechst High Intensity Objects (%) (Fibroblast [1]; [4]): 50% | Population Membrane Permeable-Phenotype (%) (Fibroblast [1]; [4]): 63% | Population Mitochondria Different-Phenotype (%) (Fibroblast [1]; [4]): 18% | Population Mitotic Cells (%) (Fibroblast [1]; [4]): 0% | Population Normal (%) (Fibroblast [1]; [4]): 49% | Population Pyknosed Nuclei (%) (Fibroblast [1]; [4]): 3% | Population Tubulin-Different-Phenotype (%) (Fibroblast [1]; [4]): 54% | Total Cell Count (Fibroblast [1]; [4]): 61 | Population Apoptotic (%) (Fibroblast [1]; [5]): 66% | Population Fragmented Nuclei (%) (Fibroblast [1]; [5]): 15% | Population Healthy Nuclei (%) (Fibroblast [1]; [5]): 52% | Population Hoechst High Intensity Objects (%) (Fibroblast [1]; [5]): 17% | Population Membrane Permeable-Phenotype (%) (Fibroblast [1]; [5]): 4% | Population Mitochondria Different-Phenotype (%) (Fibroblast [1]; [5]): 3% | Population Mitotic Cells (%) (Fibroblast [1]; [5]): 33% | Population Normal (%) (Fibroblast [1]; [5]): 82% | Population Pyknosed Nuclei (%) (Fibroblast [1]; [5]): 32% | Population Tubulin-Different-Phenotype (%) (Fibroblast [1]; [5]): 5% | Total Cell Count (Fibroblast [1]; [5]): 210 | Population Apoptotic (%) (Fibroblast [1]; [6]): 20% | Population Fragmented Nuclei (%) (Fibroblast [1]; [6]): 50% | Population Healthy Nuclei (%) (Fibroblast [1]; [6]): 40% | Population Hoechst High Intensity Objects (%) (Fibroblast [1]; [6]): 20% | Population Membrane Permeable-Phenotype (%) (Fibroblast [1]; [6]): 0% | Population Mitochondria Different-Phenotype (%) (Fibroblast [1]; [6]): 19% | Population Mitotic Cells (%) (Fibroblast [1]; [6]): 80% | Population Normal (%) (Fibroblast [1]; [6]): 80% | Population Pyknosed Nuclei (%) (Fibroblast [1]; [6]): 9% | Population Tubulin-Different-Phenotype (%) (Fibroblast [1]; [6]): 0% | Total Cell Count (Fibroblast [1]; [6]): 65 | Population Apoptotic (%) (Fibroblast [1]; [7]): 28% | Population Fragmented Nuclei (%) (Fibroblast [1]; [7]): 10% | Population Healthy Nuclei (%) (Fibroblast [1]; [7]): 61% | Population Hoechst High Intensity Objects (%) (Fibroblast [1]; [7]): 8% | Population Membrane Permeable-Phenotype (%) (Fibroblast [1]; [7]): 51% | Population Mitochondria Different-Phenotype (%) (Fibroblast [1]; [7]): 0% | Population Mitotic Cells (%) (Fibroblast [1]; [7]): 71% | Population Normal (%) (Fibroblast [1]; [7]): 91% | Population Pyknosed Nuclei (%) (Fibroblast [1]; [7]): 27% | Population Tubulin-Different-Phenotype (%) (Fibroblast [1]; [7]): 31% | Total Cell Count (Fibroblast [1]; [7]): 179 | Population Apoptotic (%) (Fibroblast [1]; [8]): 100% | Population Fragmented Nuclei (%) (Fibroblast [1]; [8]): 61% | Population Healthy Nuclei (%) (Fibroblast [1]; [8]): 34% | Population Hoechst High Intensity Objects (%) (Fibroblast [1]; [8]): 55% | Population Membrane Permeable-Phenotype (%) (Fibroblast [1]; [8]): 55% | Population Mitochondria Different-Phenotype (%) (Fibroblast [1]; [8]): 11% | Population Mitotic Cells (%) (Fibroblast [1]; [8]): 0% | Population Normal (%) (Fibroblast [1]; [8]): 44% | Population Pyknosed Nuclei (%) (Fibroblast [1]; [8]): 3% | Population Tubulin-Different-Phenotype (%) (Fibroblast [1]; [8]): 55% | Total Cell Count (Fibroblast [1]; [8]): 59 | Population Apoptotic (%) (Fibroblast [1]; [9]): 51% | Population Fragmented Nuclei (%) (Fibroblast [1]; [9]): 18% | Population Healthy Nuclei (%) (Fibroblast [1]; [9]): 61% | Population Hoechst High Intensity Objects (%) (Fibroblast [1]; [9]): 17% | Population Membrane Permeable-Phenotype (%) (Fibroblast [1]; [9]): 5% | Population Mitochondria Different-Phenotype (%) (Fibroblast [1]; [9]): 3% | Population Mitotic Cells (%) (Fibroblast [1]; [9]): 48% | Population Normal (%) (Fibroblast [1]; [9]): 82% | Population Pyknosed Nuclei (%) (Fibroblast [1]; [9]): 20% | Population Tubulin-Different-Phenotype (%) (Fibroblast [1]; [9]): 5% | Total Cell Count (Fibroblast [1]; [9]): 237 | Population Apoptotic (%) (Fibroblast [1]; [10]): 50% | Population Fragmented Nuclei (%) (Fibroblast [1]; [10]): 54% | Population Healthy Nuclei (%) (Fibroblast [1]; [10]): 41% | Population Hoechst High Intensity Objects (%) (Fibroblast [1]; [10]): 29% | Population Membrane Permeable-Phenotype (%) (Fibroblast [1]; [10]): 0% | Population Mitochondria Different-Phenotype (%) (Fibroblast [1]; [10]): 5% | Population Mitotic Cells (%) (Fibroblast [1]; [10]): 50% | Population Normal (%) (Fibroblast [1]; [10]): 70% | Population Pyknosed Nuclei (%) (Fibroblast [1]; [10]): 4% | Population Tubulin-Different-Phenotype (%) (Fibroblast [1]; [10]): 10% | Total Cell Count (Fibroblast [1]; [10]): 65 | Growth Rate (U2OS; [11]): 1 | Growth Rate (U2OS; [12]): 0 | Growth Rate (U2OS; 12 h, replicate number 2, timepoint 12 hours): 1 | Growth Rate (U2OS; [13]): 0 | Growth Rate (U2OS; [14]): 0 | Growth Rate (HEK-293T; [15]): 0 | Growth Rate (HEK-293T; [11]): 0 | Growth Rate (HEK-293T; [12]): 0 | Growth Rate (HEK-293T; [13]): 0 | Growth Rate (HEK-293T; [14]): 0 | Growth Rate (Fibroblast [2]; [15]): 0 | Growth Rate (Fibroblast [2]; [11]): 0 | Growth Rate (Fibroblast [2]; [12]): 0 | Growth Rate (Fibroblast [2]; [13]): 0 | Growth Rate (Fibroblast [2]; [14]): 0

Reference: ChEMBL document CHEMBL4689842, “EUbOPEN Chemogenomics Library wave 1” (2021)
